≈ marks a conversion by molar mass, not a printed value.
Experiments:
Staphylococcus aureus [1] = experiment: Antimicrobial activity against methicillin-sensitive Staphylococcus aureus by broth microdilution/CLSI method; type: functional
Staphylococcus aureus [2] = experiment: Antimicrobial activity against methicillin, quinolone-resistant Staphylococcus aureus by broth microdilution/CLSI method; type: functional; settings: Staphylococcus aureus; read-out: MIC
DNA gyrase subunit B = DNA gyrase subunit B (Staphylococcus aureus, UniProt P0A0K8); experiment: Inhibition of ATPase activity of Staphylococcus aureus GyrB
DNA gyrase subunit B, sequence (P0A0K8 whole entry): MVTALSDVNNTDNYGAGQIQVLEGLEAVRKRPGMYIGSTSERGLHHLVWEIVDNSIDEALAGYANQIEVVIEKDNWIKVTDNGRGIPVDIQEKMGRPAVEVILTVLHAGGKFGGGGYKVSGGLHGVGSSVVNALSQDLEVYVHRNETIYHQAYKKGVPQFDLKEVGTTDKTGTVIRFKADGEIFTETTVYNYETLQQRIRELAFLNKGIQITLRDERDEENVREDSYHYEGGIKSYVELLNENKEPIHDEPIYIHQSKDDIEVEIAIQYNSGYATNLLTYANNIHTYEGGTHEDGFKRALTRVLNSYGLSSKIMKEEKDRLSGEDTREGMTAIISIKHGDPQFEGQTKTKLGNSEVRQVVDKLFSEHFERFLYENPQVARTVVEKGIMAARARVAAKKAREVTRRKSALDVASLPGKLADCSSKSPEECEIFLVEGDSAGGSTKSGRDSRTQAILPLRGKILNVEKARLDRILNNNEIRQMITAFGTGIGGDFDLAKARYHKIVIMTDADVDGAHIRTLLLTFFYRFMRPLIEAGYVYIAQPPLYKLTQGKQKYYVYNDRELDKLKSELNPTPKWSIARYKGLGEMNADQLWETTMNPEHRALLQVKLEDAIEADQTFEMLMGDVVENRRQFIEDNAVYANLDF
Procedure, shortened: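 IC50 was determined against S. aureus GyrB in the routine screening assay. The enzyme concentration limits resolution below 10 nM.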

Haemophilus influenzae = experiment: Antimicrobial activity against Haemophilus influenzae by broth microdilution/CLSI method; type: functional; settings: Haemophilus influenzae; read-out: MIC
Escherichia coli [3] = experiment: Antimicrobial activity against Escherichia coli tolC- by broth microdilution/CLSI method; type: functional; settings: Escherichia coli; read-out: MIC
Streptococcus pneumoniae = experiment: Antibacterial activity against Streptococcus pneumoniae by broth microdilution/CLSI method; type: functional
Escherichia coli [4] = experiment: Antimicrobial activity against wild-type Escherichia coli Eco523 by broth microdilution/CLSI method; type: functional; settings: Escherichia coli, Eco523; read-out: MIC
[5] = Percentage unbound in human plasma; type: ADME, cell-free
[6] = Octanol-phosphate buffer distribution coefficient, log D of the compound at pH 7.4 by shake flask method; type: physicochemical
Streptococcus pyogenes = experiment: Antimicrobial activity against Streptococcus pyogenes by broth microdilution/CLSI method; type: functional
Moraxella catarrhalis = experiment: Antimicrobial activity against Moraxella catarrhalis by broth microdilution/CLSI method; type: functional
[7] = Solubility of the compound; type: physicochemical
[8] = Staphylococcus aureus, read-out: MIC
[9] = Streptococcus pneumoniae, read-out: MIC
[10] = Moraxella catarrhalis, read-out: MIC

SMILES | MIC (Staphylococcus aureus [1]; [8]) [µg/mL] | MIC (Staphylococcus aureus [2]) [µg/mL] | IC50 (DNA gyrase subunit B) [nM] | MIC (Haemophilus influenzae) [µg/mL] | MIC (Escherichia coli [3]) [µg/mL] | MIC (Streptococcus pneumoniae; [9]) [µg/mL] | MIC (Escherichia coli [4]) [µg/mL] | fraction unbound [5] | logD [6] | MIC (Streptococcus pyogenes) [µg/mL] | MIC (Moraxella catarrhalis; [10]) [µg/mL] | solubility [7] [µM] | MIC (Staphylococcus aureus [1]) [µg/mL] | MIC (Streptococcus pneumoniae) [µg/mL] | MIC (Moraxella catarrhalis) [µg/mL]
CO[C@H]1CO[C@]2(CN(c3ncc(C(=O)O)s3)CC[C@H]2NC(=O)c2[nH]c(C)c(Cl)c2Cl)OC1 (relative stereo) | 4 (≈ 7.91 µM) | 4 (≈ 7.91 µM) | < 10 | 1 (≈ 1.98 µM) | 1 (≈ 1.98 µM) | 0.063 (≈ 0.125 µM) | > 64 | 0.053 | -0.18 | 0.063 (≈ 0.125 µM) | 0.13 (≈ 0.257 µM) | > 1000 |  |  | 
CO[C@H]1CN(c2ncc(C(=O)O)s2)CC[C@@H]1NC(=O)c1[nH]c(C)c(Cl)c1Cl | > 64 | > 64 | 6400 | > 64 | 64 (≈ 148 µM) | 64 (≈ 148 µM) | > 64 |  |  |  | 64 (≈ 148 µM) |  |  |  | 
COC[C@H]1CN(c2ncc(C(=O)O)s2)CC[C@H]1NC(=O)c1[nH]c(C)c(Cl)c1Cl (racemic) | > 8 |  | 54 | > 8 | 1 (≈ 2.24 µM) | 4 (≈ 8.94 µM) | > 8 | 0.052 | 0.06 |  | 2 (≈ 4.47 µM) |  |  |  | 
CO[C@H]1CN(c2ncc(C(=O)O)s2)CC[C@H]1NC(=O)c1[nH]c(C)c(Cl)c1Cl (relative stereo) |  | 1 (≈ 2.31 µM) | < 10 | 0.3 (≈ 0.692 µM) | 0.35 (≈ 0.808 µM) |  | > 64 |  |  |  |  |  | 1 (≈ 2.31 µM) | 0.063 (≈ 0.145 µM) | 0.076 (≈ 0.175 µM)
CO[C@H]1CO[C@@]2(CN(c3ncc(C(=O)O)s3)CC[C@H]2NC(=O)c2[nH]c(C)c(Cl)c2Cl)OC1 (relative stereo) | 4 (≈ 7.91 µM) | 8 (≈ 15.8 µM) | < 10 | 2 (≈ 3.96 µM) | 1 (≈ 1.98 µM) | 0.063 (≈ 0.125 µM) | > 64 | 0.053 | 0.15 | 0.063 (≈ 0.125 µM) | 1 (≈ 1.98 µM) | > 1000 |  |  | 
CO[C@@H]1CN(c2ncc(C(=O)O)s2)CC[C@@H]1NC(=O)c1[nH]c(C)c(Cl)c1Cl | 32 (≈ 73.8 µM) | 32 (≈ 73.8 µM) | 140 | 16 (≈ 36.9 µM) | 8 (≈ 18.5 µM) | 1 (≈ 2.31 µM) | > 64 |  |  |  | 2 (≈ 4.62 µM) |  |  |  | 
Cc1[nH]c(C(=O)N[C@@H]2CCN(c3ncc(C(=O)O)s3)C[C@@H]2Cl)c(Cl)c1Cl (racemic) | 0.35 (≈ 0.8 µM) | 2 (≈ 4.57 µM) | < 10 | 0.18 (≈ 0.411 µM) | 0.35 (≈ 0.8 µM) | 0.044 (≈ 0.101 µM) | > 8 | 0.008 | 0.75 |  | 0.11 (≈ 0.251 µM) |  |  |  | 
C=C1COC2(CN(c3ncc(C(=O)O)s3)CC[C@H]2NC(=O)c2[nH]c(C)c(Cl)c2Cl)OC1 | 1 (≈ 2.05 µM) | 2 (≈ 4.1 µM) | < 10 | 2 (≈ 4.1 µM) | 0.5 (≈ 1.03 µM) | < 0.063 | > 64 | 0.006 | 0.82 | < 0.063 | < 0.063 | > 1000 |  |  | 
COCCO[C@H]1CN(c2ncc(C(=O)O)s2)CC[C@H]1NC(=O)c1[nH]c(C)c(Cl)c1Cl (racemic) | > 8 |  | < 10 | 8 (≈ 16.8 µM) | 2 (≈ 4.19 µM) | 0.5 (≈ 1.05 µM) | > 8 | 0.094 | 0.06 |  | 1 (≈ 2.09 µM) |  |  |  | 
Cc1[nH]c(C(=O)N[C@@H]2CCN(c3ncc(C(=O)O)s3)C[C@@H]2CO)c(Cl)c1Cl (racemic) | > 64 | 64 (≈ 148 µM) | 18 | 16 (≈ 36.9 µM) | 1 (≈ 2.31 µM) | 8 (≈ 18.5 µM) | > 64 |  | -0.42 |  | 1 (≈ 2.31 µM) |  |  |  | 
Cc1[nH]c(C(=O)N[C@@H]2CCN(c3ncc(C(=O)O)s3)C[C@@H]2F)c(Cl)c1Cl | 1.3 (≈ 3.09 µM) | 2.2 (≈ 5.22 µM) | < 10 | 0.3 (≈ 0.712 µM) | 0.081 (≈ 0.192 µM) | 0.078 (≈ 0.185 µM) | > 64 |  |  | 0.092 (≈ 0.218 µM) | 0.046 (≈ 0.109 µM) |  |  |  | 
Cc1[nH]c(C(=O)N[C@@H]2CCN(c3ncc(C(=O)O)s3)C[C@@H]2S(C)(=O)=O)c(Cl)c1Cl (racemic) | > 8 |  | < 10 | > 8 | > 8 | > 8 | > 8 | 0.13 | -1.1 | 8 (≈ 16.6 µM) | > 8 | > 1000 |  |  | 
Cc1[nH]c(C(=O)N[C@@H]2CCN(c3ncc(C(=O)O)s3)CC23OCCO3)c(Cl)c1Cl | 32 (≈ 69.4 µM) | 64 (≈ 139 µM) | 15 | 32 (≈ 69.4 µM) | 1 (≈ 2.17 µM) | 2 (≈ 4.34 µM) | > 64 | 0.075 | -0.39 | 2 (≈ 4.34 µM) | 1 (≈ 2.17 µM) | > 1000 |  |  | 
Cc1[nH]c(C(=O)N[C@@H]2CCN(c3ncc(C(=O)O)s3)CC23OCC(C)(C)CO3)c(Cl)c1Cl | 0.5 (≈ 0.993 µM) | 0.5 (≈ 0.993 µM) | < 10 | 0.25 (≈ 0.497 µM) | 1 (≈ 1.99 µM) | < 0.063 | > 64 | 0.02 | 1.07 | < 0.063 | < 0.063 | > 1000 |  |  | 
CS[C@H]1CN(c2ncc(C(=O)O)s2)CC[C@H]1NC(=O)c1[nH]c(C)c(Cl)c1Cl (racemic) | 0.13 (≈ 0.289 µM) | 0.25 (≈ 0.556 µM) | < 10 | 0.13 (≈ 0.289 µM) | 0.25 (≈ 0.556 µM) | 0.016 (≈ 0.0356 µM) | > 8 | 0.015 | 0.72 | 0.016 (≈ 0.0356 µM) | < 0.008 | > 1000 |  |  | 
C=CCO[C@H]1CN(c2ncc(C(=O)O)s2)CC[C@H]1NC(=O)c1[nH]c(C)c(Cl)c1Cl (racemic) | 0.5 (≈ 1.09 µM) | 1 (≈ 2.18 µM) | < 10 | 0.5 (≈ 1.09 µM) | 0.13 (≈ 0.283 µM) | < 0.063 | > 8 |  |  | < 0.063 | < 0.063 |  |  |  | 
Cc1[nH]c(C(=O)N[C@@H]2CCN(c3ncc(C(=O)O)s3)CC23OCC2(CC2)CO3)c(Cl)c1Cl | 0.5 (≈ 0.997 µM) | 0.5 (≈ 0.997 µM) | < 10 | 0.13 (≈ 0.259 µM) | 1 (≈ 1.99 µM) | < 0.063 | > 64 | 0.012 | 0.88 | < 0.063 | < 0.063 | > 1000 |  |  | 
Cc1[nH]c(C(=O)N[C@@H]2CCN(c3ncc(C(=O)O)s3)CC23OCCCO3)c(Cl)c1Cl | 2 (≈ 4.21 µM) | 4 (≈ 8.41 µM) | < 10 | 1 (≈ 2.1 µM) | 1 (≈ 2.1 µM) | 0.063 (≈ 0.133 µM) | > 64 | 0.03 | 0.4 | 0.063 (≈ 0.133 µM) | 0.13 (≈ 0.273 µM) | > 1000 |  |  | 
CCO[C@H]1CN(c2ncc(C(=O)O)s2)CC[C@H]1NC(=O)c1[nH]c(C)c(Cl)c1Cl (racemic) | 1 (≈ 2.24 µM) | 2 (≈ 4.47 µM) | < 10 | 2 (≈ 4.47 µM) | 1 (≈ 2.24 µM) | 0.031 (≈ 0.0693 µM) | > 8 | 0.031 | 0.67 |  | 0.13 (≈ 0.291 µM) |  |  |  | 
COC1(OC)CN(c2ncc(C(=O)O)s2)CC[C@H]1NC(=O)c1[nH]c(C)c(Cl)c1Cl | 2 (≈ 4.32 µM) | 2 (≈ 4.32 µM) | 14 | 1 (≈ 2.16 µM) | 0.5 (≈ 1.08 µM) | 0.13 (≈ 0.281 µM) | > 64 | 0.018 | 0.24 | 0.25 (≈ 0.54 µM) | 0.5 (≈ 1.08 µM) | > 1000 |  |  | 
Cc1[nH]c(C(=O)N[C@@H]2CCN(c3ncc(C(=O)O)s3)C[C@@H]2C)c(Cl)c1Cl (racemic) | 4 (≈ 9.59 µM) | 4 (≈ 9.59 µM) | 14 | 2 (≈ 4.79 µM) | 0.5 (≈ 1.2 µM) | 0.5 (≈ 1.2 µM) | > 8 | 0.023 | 0.54 |  | 0.5 (≈ 1.2 µM) |  |  |  | 
CO[C@H]1CN(c2nc(-c3ccn[nH]3)c(C(=O)O)s2)CC[C@H]1NC(=O)c1[nH]c(C)c(Cl)c1Cl | 0.5 (≈ 1 µM) | 0.17 (≈ 0.34 µM) | < 10 | 0.5 (≈ 1 µM) | 0.18 (≈ 0.36 µM) | < 0.06 | 64 (≈ 128 µM) |  | 1.7 | < 0.06 | < 0.06 | 740 (≈ 370 µg/mL) |  |  | 
CO[C@@H]1CN(c2ncc(C(=O)O)s2)CC[C@H]1NC(=O)c1[nH]c(C)c(Cl)c1Cl | > 64 | > 64 | 110 | 16 (≈ 36.9 µM) | 2 (≈ 4.62 µM) | 8 (≈ 18.5 µM) | > 64 |  |  |  | 2 (≈ 4.62 µM) |  |  |  | 
Cc1[nH]c(C(=O)N[C@@H]2CCN(c3ncc(C(=O)O)s3)C[C@@H]2N=[N+]=[N-])c(Cl)c1Cl (racemic) | 0.13 (≈ 0.293 µM) | 0.25 (≈ 0.563 µM) | < 10 | < 0.063 | < 0.063 | < 0.063 | 32 (≈ 72 µM) | 0.038 | 0.53 | < 0.063 | < 0.063 | > 1000 |  |  | 
Cc1[nH]c(C(=O)N[C@@H]2CCN(c3ncc(C(=O)O)s3)C[C@@H]2O)c(Cl)c1Cl (racemic) | 16 (≈ 38.2 µM) | 16 (≈ 38.2 µM) | 16 | 1 (≈ 2.38 µM) | 1 (≈ 2.38 µM) | 0.5 (≈ 1.19 µM) | > 64 |  | -0.67 |  | 4 (≈ 9.54 µM) |  |  |  | 
C#CCO[C@H]1CN(c2ncc(C(=O)O)s2)CC[C@H]1NC(=O)c1[nH]c(C)c(Cl)c1Cl | 0.25 (≈ 0.547 µM) | 0.25 (≈ 0.547 µM) | < 10 | 0.13 (≈ 0.284 µM) | 0.13 (≈ 0.284 µM) | 0.016 (≈ 0.035 µM) | > 8 | 0.03 | 0.44 | 0.016 (≈ 0.035 µM) | 0.016 (≈ 0.035 µM) | > 1000 |  |  | 
